Two compounds from ChEMBL document CHEMBL4627337, “Synthesis and pharmacokinetic study of a 11C-labeled cholesterol 24-hydroxylase inhibitor using 'in-loop' [11C]CO2 fixation method” (Bioorg Med Chem Lett, 2020) can be followed below.

Bounds are passed on as bounds.

The target of series [1] is Cholesterol 24-hydroxylase (Homo sapiens, UniProt Q9Y6A2). In words: Binding affinity to truncated d(2-50) 4His-tagged human CYP46A1 expressed in Escherichia coli DH5alpha as cholesterol-24 hydroxylation using cholesterol as substrate incubated for 30 mins in presence of NADPH cytochrome P450 oxidoreductase by gas chromatography-mass spectrometry.
Cholesterol 24-hydroxylase, sequence (Q9Y6A2 whole entry, the tested form may be a part): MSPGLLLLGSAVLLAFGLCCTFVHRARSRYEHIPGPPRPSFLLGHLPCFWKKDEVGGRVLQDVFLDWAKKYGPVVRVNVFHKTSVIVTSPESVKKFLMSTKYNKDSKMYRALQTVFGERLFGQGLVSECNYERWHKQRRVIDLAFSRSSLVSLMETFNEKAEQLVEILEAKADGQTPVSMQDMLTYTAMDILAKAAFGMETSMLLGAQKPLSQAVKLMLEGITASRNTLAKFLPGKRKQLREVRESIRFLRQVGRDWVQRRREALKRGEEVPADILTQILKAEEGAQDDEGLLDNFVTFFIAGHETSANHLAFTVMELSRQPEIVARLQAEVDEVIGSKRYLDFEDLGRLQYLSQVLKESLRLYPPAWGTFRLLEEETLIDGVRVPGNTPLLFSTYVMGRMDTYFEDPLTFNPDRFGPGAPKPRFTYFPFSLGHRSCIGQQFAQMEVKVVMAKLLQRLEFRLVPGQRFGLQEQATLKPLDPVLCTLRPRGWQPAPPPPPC
A short description of series [2]: Drug uptake in dosed iv mouse liver assessed as per gram of wet tissue measured after 5 to 60 mins. It counts as ADME, organism-based. To be noted: read-out: Drug uptake. In a few lines: (§1)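 Ex vivo whole-body biodistribution in mice after intravenous radioligand injection. Tissues collected at 5, 15, 30 and 60 min; radioactivity expressed as %ID/g, mean ± SD, n = 4 per time point.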

The nature of series [3]: Lipophilicity, logD of compound in n-octanol and phosphate buffered saline by shake flask method. In kind it is physicochemical. In a few lines:
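Shake-flask partition of the 11C-labeled compound between n-octanol and phosphate buffered saline; logD calculated from the distribution of radioactivity between phases.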

Series [4] in a line: Drug uptake in iv dosed mouse brain after 5 to 60 mins. In kind it is ADME, organism-based. The conditions noted are these: in vivo. The gist of the method:
as §1

The nature of series [5]: Drug uptake in iv dosed mouse pancreas assessed as per gram of wet tissue measured after 5 to 60 mins. In kind it is ADME, organism-based. The conditions noted are these: read-out: Drug uptake. In a few lines: as §1
Series [6] can be described thus: Stability in saline containing 5% ethanol assessed as compound radiolysis after 90 mins post formulation. It counts as physicochemical. The conditions noted are these: buffer, 1.5 h. The gist of the method: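 Radiotracer formulated in saline containing 5% ethanol and held for 90 min after formulation, then checked for radiolysis.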
Series [7] in a line: Drug uptake in iv dosed mouse lung assessed as per gram of wet tissue measured after 5 to 60 mins. It counts as ADME, organism-based. To be noted: read-out: Drug uptake. In a few lines:
as §1

Series [8] in a line: Tmax in iv dosed mouse small intestine. In kind it is ADME, organism-based. In a few lines:
as §1

Series [9] can be described thus: Drug uptake in iv dosed mouse small intestine assessed as per gram of wet tissue measured after 5 to 60 mins. It counts as ADME, organism-based. To be noted: read-out: Drug uptake. In a few lines:
as §1

Series [10] can be described thus: Drug uptake in CD1 mouse brain assessed as standard uptake value after 0.5 mins. To be noted: in vivo. In kind it is ADME, tissue-based. In a few lines:
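Dynamic PET acquisition in CD-1 mice over 60 min after radioligand injection; brain time–activity curves expressed as standard uptake value. Blocking arm pretreated with 2-phenylcyclopropan-1-amine (3 mg/kg); uptake compared by area under the curve.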

The nature of series [11]: Drug uptake in iv dosed mouse kidney assessed as per gram of wet tissue measured after 5 to 60 mins. In kind it is ADME, organism-based. To be noted: read-out: Drug uptake. The gist of the method:
as §1

Turning to `O=C(NCc1ccccc1)N1CCN(c2cncnc2-c2ccccc2)CC1`, the Ki (in general, the dissociation constant of the complex between target and ligand, obtained from inhibition or displacement) in series [1] came out at 7.3 µM.
In the case of `O=[11C](NCc1ccccc1)N1CCN(c2cncnc2-c2ccccc2)CC1`, the tissue uptake in series [2], in [5], in series [7], in series [9] and in series [11] was above 10 %ID/g each time. Further, in series [3], the logD (in general, lipophilicity at a set pH, counting ionised and neutral species) came out at 3.05. For the same compound, the Drug uptake entry in series [4] is reported as “Active”. In addition, in series [6], the Stability result is “Stable”. Besides, in series [8], the time to peak (Tmax) (usually the time from dosing to the highest level) was 30 min. In series [10], the SUV was 0.42.
